# An excerpt weighted towards active compounds, which were near 1.3% of everything screened.
# DAGLB inh: blocks human DAGLB lipase activity; HEK293T DAGLB membrane lysate, EnzChek fluorogenic substrate; inhibition, % at 5.17 µM; 0.059% of 340,000 active; in the data active means inhibition above about 34%
# TMEM16A inh: inhibitors of mouse TMEM16A calcium-activated chloride channel; Q8BHY3; HEK293 TMEM16A/YFP iodide influx fluorescence, ionomycin; 1.2% of 310,000 active; normalized B-score (activity score, 25-100; higher = stronger inhibition) at 10 µM;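 active means ratio plate-corrected score three or more library SD toward inhibition, starting fluorescence score within five deviations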;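 further: score derived from kinetic fluorescence span divided by baseline fluorescence per well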
# Target sequence (Q8BHY3 whole entry, looked up): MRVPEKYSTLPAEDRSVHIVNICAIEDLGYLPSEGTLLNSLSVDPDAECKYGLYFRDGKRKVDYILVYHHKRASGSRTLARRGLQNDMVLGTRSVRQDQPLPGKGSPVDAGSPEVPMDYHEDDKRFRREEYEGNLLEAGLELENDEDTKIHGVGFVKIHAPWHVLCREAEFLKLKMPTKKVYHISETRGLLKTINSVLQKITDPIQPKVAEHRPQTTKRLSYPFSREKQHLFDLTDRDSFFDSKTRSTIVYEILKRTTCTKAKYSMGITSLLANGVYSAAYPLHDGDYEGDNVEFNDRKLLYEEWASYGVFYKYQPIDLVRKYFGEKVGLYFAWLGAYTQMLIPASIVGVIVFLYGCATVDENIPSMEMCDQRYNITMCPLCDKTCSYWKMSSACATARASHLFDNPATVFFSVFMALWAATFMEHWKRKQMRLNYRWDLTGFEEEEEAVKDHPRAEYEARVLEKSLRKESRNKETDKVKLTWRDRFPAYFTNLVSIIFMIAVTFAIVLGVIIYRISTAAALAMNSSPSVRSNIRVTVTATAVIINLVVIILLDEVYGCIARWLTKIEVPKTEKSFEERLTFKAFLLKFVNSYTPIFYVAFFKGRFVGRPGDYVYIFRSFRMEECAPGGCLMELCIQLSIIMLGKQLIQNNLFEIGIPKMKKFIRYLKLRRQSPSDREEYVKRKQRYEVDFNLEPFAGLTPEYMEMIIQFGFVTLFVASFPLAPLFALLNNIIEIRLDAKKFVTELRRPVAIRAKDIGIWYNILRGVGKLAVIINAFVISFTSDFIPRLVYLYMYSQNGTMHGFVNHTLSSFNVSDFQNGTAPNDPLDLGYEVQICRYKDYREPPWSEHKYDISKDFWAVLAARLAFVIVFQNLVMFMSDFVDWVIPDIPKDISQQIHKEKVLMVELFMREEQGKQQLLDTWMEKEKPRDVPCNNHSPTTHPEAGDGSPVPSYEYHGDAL
# ANO1 activ: activators or potentiators of mouse TMEM16A chloride channel. HEK293 TMEM16A/YFP-H148Q/I152L, iodide quench fluorescence; stronger effect = lower value. B-score at 10 µM. 0.3% of 340,000 active. AID 623877;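 active means fluorescence-ratio B-score plate-corrected deviation score at least 3 library SD below zero, with starting fluorescence score within 5 deviations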;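 further: channel opened by trigger with iodide after compound preincubation; score built on the fluorescence ratio of max minus min over baseline; more negative score means more quench and so TMEM16A activation or potentiation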
# MT1-MMP act inh: MT1-MMP (human) activation inhibition | P50281 | HT1080 RFP-PRO-GFP cells, GFP/RFP ratio fluorescence, overnight; percent of plate control window, DMSO zero | GFP/RFP ratio change, % at 20 µM | 0.061% of 360,000 active | AID 651647;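 active means GFP/RFP ratio change of at least 30% with cell ATP level not reduced by more than half and red fluorescence within 50% of control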
#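 Assay system – RFP-PRO-GFP reporter HT1080 cells · Compound dosing – single dose of 20 µM compound, 1% DMSO final · Incubation – overnight compound exposure at 37 °C · Measure – GFP/RFP fluorescence ratio · Benchmarks – DMSO wells and RFP-L50D-GFP cells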
# A number is an active result; n = inactive; x = not tested or not shown.
SMILES,DAGLB inh,TMEM16A inh,ANO1 activ,MT1-MMP act inh
O=C1CCCCC1(O)Cc1ccc2c(c1)OCO2 (stereo not given),n,x,n,n
COC(=O)CSC1=C(C#N)C(c2ccc(C)o2)CC(=O)N1 (stereo not given),n,n,n,n
COc1ccc(NC(=O)/C(C#N)=C/c2ccc(OCCN3CCOCC3)c(OC)c2)c(OC)c1,n,n,n,n
Cc1c(C)c2ccc(OCC(=O)N3CC[C@@]4(O)CCCC[C@H]4C3)cc2oc1=O,n,n,-5.6,n
Cc1ccc(C(=O)N/C(=C\c2ccc(-c3ccc(Br)cc3)o2)C(=O)NCCCN(C)C)cc1,n,n,-8.2,n
O=S(=O)(Nc1nc(-c2sccc2Cl)cs1)c1cc(Cl)ccc1Cl,n,100,n,n
C=CCNC(=O)CN1c2cccc3cccc(c23)S1(=O)=O,n,n,-6.62,n
COc1cccc(N2CCN(c3ncnc4c3[nH]c3ccc(F)cc34)CC2C)c1 (stereo not given),n,100,n,n
Cc1cccc(N2C(=O)c3cccc(Oc4ccc(Cl)cc4)c3C2=O)c1,n,n,-7.3,n
CC(=O)O[C@@H]1C[C@@]2(C)[C@@H](CC[C@H]2[C@@H](C)/C=C\CC(C)C)C2=C[C@@H](O)[C@@]3(O)C[C@@H](O)[C@H](O)C[C@]3(CO)[C@]21O,x,x,x,n
C=CC[n+]1ccc(/C=C2\C=Cc3cc(C)ccc3N2CC)c2ccccc21,n,x,n,61
O=c1c(C(c2ccccc2)c2c(O)sc3ccccc3c2=O)c(O)sc2ccccc12,n,100,n,n
CC(=O)Oc1c(I)cc(I)cc1C(=O)Nc1ccc(Cl)cc1,n,100,n,n
NS(=O)(=O)c1cccc(NC(=O)CN2C(=O)C(=O)N(Cc3ccccc3)C2=O)c1,n,x,n,n
CCCCC[n+]1cccc2c3ccccc3ccc21,n,n,n,n
CCCCC(=O)N1CCN(c2nc3ccc(Cl)cc3s2)CC1,n,25,n,n
O=C(COC(=O)COc1ccccc1)Nc1ncc([N+](=O)[O-])s1,n,x,n,n
CC1CCN(C(=O)C2CCN(CC(C)c3ccccc3)CC2)CC1 (stereo not given),n,25,n,n
O=C(O)c1cccc(N/N=C(\N=Nc2ccccc2)c2ccccc2)c1,n,n,n,n
Cc1ccc(NC(=O)COC(=O)C2CCN(c3ccc(C(F)(F)F)cn3)CC2)cc1,n,x,n,n
CN1CCN(c2ncnc3c2ncn3[C@H]2CN(Cc3ccco3)C[C@@H](CO)O2)CC1,x,x,x,n
Cc1cccc2nc(COc3ccc(-c4ccccc4)cc3)cn12,x,100,x,x
Cc1noc(C)c1CSCC(=O)N1CCN(c2ccc(F)cc2)CC1,n,n,n,n
CC(Oc1ccc(F)cc1)C(=O)Nc1ccccc1N1CCCCC1 (stereo not given),n,n,-21.2,n
Cc1ccc(-c2noc(CCC(=O)N3CCN(c4cccc(C(F)(F)F)c4)CC3)n2)cc1,n,25,n,n
SMILES,DAGLB inh,TMEM16A inh,ANO1 activ,MT1-MMP act inh
COc1ccc(CCNC(=S)Nc2ccc(S(=O)(=O)Nc3ncccn3)cc2)cc1OC,n,n,n,n
COc1ccccc1C(=O)Nc1nc(-c2ccc(S(=O)(=O)N3CCOCC3)cc2)cs1,n,100,n,n
Cc1ccc(C)c(-c2cc(C(=O)NNC(=S)NCC(C)C)c3ccccc3n2)c1,n,100,n,n
O=C(Nc1cccc2ccccc12)c1ccc2sc([C@@H]3O[C@H](CO)[C@H](O)[C@H](O)[C@H]3O)nc2c1,x,x,x,n
CCN1/C(=C/c2cc[n+](CCCS(=O)(=O)[O-])c3ccccc23)Sc2ccccc21,n,n,n,n
Cc1cccc(C(=O)NNC2=C(C(=O)C(F)(F)F)CCC2)c1O,n,100,n,n
c1ccc(Cn2nnnc2C(c2cccs2)N2CCCCCC2)cc1 (stereo not given),n,100,n,n
O=[N+]([O-])c1cnc(Sc2ccncn2)s1,n,25,n,n
CCOC(=O)[C@]12CCCC=C1N(CCc1ccc(OC)c(OC)c1)C(=O)[C@H](CC(=O)N1CCCC1)C2,x,x,x,n
O=C(CSc1nc2ccccc2c(=O)n1-c1ccc(OC(F)F)cc1)NC1CC1,n,x,n,n
Cc1ccc(NC(=O)/C=C/c2ccco2)cc1S(=O)(=O)N1CCCCCC1,n,25,n,n
CCOC(=O)C1(CCc2ccccc2)CCN(Cc2ccc(OC)cc2)CC1,n,25,n,n
COc1ccc(C(=O)C2CCCN(C/C=C/c3ccccc3OC)C2)c(OC)c1 (stereo not given),n,n,-5.1,n
O=C(O)c1cccc(NC(=S)NC(NC(=O)c2cccc([N+](=O)[O-])c2)C(Cl)(Cl)Cl)c1 (stereo not given),n,n,n,n
COc1ccc(-c2cnc(N)nc2-c2ccc(OC)cc2O)cc1,n,n,-17,n
O=C1CC(c2ccc3c(c2)OCO3)c2cc3c(cc2N1)OCCO3 (stereo not given),n,n,-5.1,n
Cc1onc(-c2ccccc2)c1C(=O)Nc1ncc([N+](=O)[O-])s1,n,100,n,n
O=C1OC[C@H](Cc2ccc3c(c2)OCO3)/C1=C\c1ccc2c(c1)OCO2,n,25,n,n
CC(C)=CCC[C@](C)(O[C@@H]1O[C@H](CO[C@@H]2O[C@H](CO)[C@@H](O)[C@H](O)[C@H]2O)[C@@H](O)[C@H](O)[C@H]1O)C1CC[C@]2(C)C1C(=O)CC1[C@@]3(C)CC[C@H](O[C@H]4O[C@@H](CO)[C@H](O)[C@@H](O)[C@@H]4O)C(C)(C)C3CC[C@]12C (stereo not given in full),n,x,n,n
CCOC(=O)N1CCN(C(=O)COc2cc(=O)n(C)c3ccccc23)CC1,n,25,n,n
COCC(=O)Oc1c(Sc2ccccc2[N+](=O)[O-])c(C)nn1C(C)(C)C,n,n,n,n
COc1ccccc1N=c1oc2c(OC)cccc2cc1C(=O)NCc1ccco1,n,25,n,n
O=C(c1ccc(N2CCN(C(=O)c3cccc(F)c3)CC2)cc1)c1cccc(F)c1,n,n,n,n
CCCCOc1ccc(C2OC34CCCCC3C(C#N)(C#N)C2(C#N)C(=N)O4)cc1 (stereo not given),n,n,n,n
COc1ccc(-c2cc(C(F)(F)F)c(C#N)c(SCC(=O)Nc3ccc(C)cc3)n2)cc1,n,n,n,n
SMILES,DAGLB inh,TMEM16A inh,ANO1 activ,MT1-MMP act inh
CC(C)Cn1c(N)c(C(=O)COC(=O)CCc2nc3ccccc3c(=O)[nH]2)c(=O)n(C)c1=O,n,x,n,n
CC1CCC(C(C)C)C(OC(=O)Cn2c(-c3ccc(F)cc3)[n+](C)c3ccccc32)C1 (stereo not given),n,100,n,n
Cc1cc(C)c(O)c(-c2cc(C(=O)Nc3ccc(S(=O)(=O)N4CCOCC4)cc3)[nH]n2)c1,n,25,n,n
CCOC(=O)C1CCN(c2c(NCc3ccc(C(=O)NC4CCCC4)cc3)c(=O)c2=O)CC1,n,n,n,n
O=C(NC1CCN(Cc2ccccc2)CC1)c1cccc(S(=O)(=O)Nc2ccc(SC(F)F)cc2)c1,n,x,n,x
COc1ccc(NC2CCCN(C(=O)C3(C)CCCCC3)C2)cc1OC (stereo not given),n,n,n,n
CCN(c1ccccc1)c1nc(C#N)nc(N(CC)c2ccccc2)n1,n,25,n,n
O=C(NCCc1ccc(Cl)cc1)C1CCN(c2ncccn2)CC1,n,n,n,n
O=C(Nc1cc(-c2ccccc2)sc1C(=O)O)c1cccc(F)c1,n,100,n,n
COCCCNC(=S)N(Cc1ccccc1)Cc1nc2ccccc2c(=O)[nH]1,n,25,n,n

# Compound activity (PubChem BioAssay)
